As usually defined, the IC50 is the concentration that gives 50% inhibition. The term MIC denotes the smallest concentration in the dilution series that meets the test's criterion for growth inhibition. A high value points to a need for much substance.

In brackets after ≈: the same amount, converted by molar mass. Square brackets hold non-standard residues; d marks the D form. Peptide text beside a SMILES is read from it. Nphe = O=C(O)CNCc1ccccc1; Nlys = NCCCCNCC(=O)O Bounds are passed on as bounds.

A short description of data set [1]: Therapeutic index, ratio of HC10 for human erythrocyte cells to MIC for multidrug resistant bacterial strains. As to conditions: read-out: TI. Summed up:
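TI = hemolytic activity divided by median of MIC values. Hemolysis: washed fresh human RBCs (1% v/v in TBS, pH 7.2) with 2-fold oligomer dilutions (1–128 μM), 37 °C, 1 h; supernatant OD 405 nm; melittin 400 μg/mL = 100%, TBS = 0%. HA = concentration giving ≥10% lysis. MICs by broth microdilution, 35 °C, 16–20 h.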

Another data set concerns HeLa. The experiment in a line: Cytotoxicity against human HeLa cells assessed as growth inhibition after 1 hr. Format: cell-based. The method in brief: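 HeLa cells seeded at 9000 per well, cultured 24 h; at 80−100% confluency washed with HBSS and exposed 1 h (37 °C, 50 rpm) to 2-fold serial dilutions in EMEM. After washing, MTS/PMS (240/2.4 μg/mL) in HBSS added for 1.5 h; formazan read at 492 nm. 0.2% SDS = 0%, EMEM alone = 100%. Test range 1−128 or 8−1024 μM; IC50 reported.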

Data set [2] can be described thus: Hemolytic activity against human RBCs after 1 hr by spectrophotometry. Format: ADME, cell-based. As to conditions: erythrocyte. The method in brief: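 Freshly drawn human erythrocytes washed in TBS (pH 7.2, 10 mM Tris, 150 mM NaCl), 1% v/v suspension mixed with 2-fold serial dilutions (1−128 μM) in water; 1 h at 37 °C. After pelleting, supernatant diluted 1:1 with water and hemoglobin read at OD 405 nm. Melittin (400 μg/mL) = 100%, TBS = 0%. Value is the lowest concentration giving ≥10% lysis.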

A further data set concerns Staphylococcus aureus. The experiment in a line: Antibacterial activity against methicillin-resistant Staphylococcus aureus isolate after 16 to 20 hrs by broth microdilution assay. Type of data set: functional. (In general: Broth dilution looks for growth in wells or tubes with falling amounts of substance.)
Data set [3] concerns Klebsiella pneumoniae. The experiment in a line: Antibacterial activity against multidrug resistant NDM-1 producing Klebsiella pneumoniae isolate after 16 to 20 hrs by broth microdilution assay. Type of data set: functional.
Data set [4] concerns Klebsiella pneumoniae. The experiment in a line: Antibacterial activity against multidrug resistant KPC producing Klebsiella pneumoniae isolate after 16 to 20 hrs by broth microdilution assay. Type of data set: functional.
Data set [5] deals with Escherichia coli. The experiment in a line: Antibacterial activity against multidrug resistant Amp-C producing Escherichia coli isolate after 16 to 20 hrs by broth microdilution assay. Format: functional.
The subject of data set [6] is Escherichia coli. The experiment in a line: Antibacterial activity against multidrug resistant NDM-1 producing Escherichia coli isolate after 16 to 20 hrs by broth microdilution assay. Type of data set: functional.
For data set [7], the system named is Escherichia coli. The experiment in a line: Antibacterial activity against multidrug resistant ESBL producing Escherichia coli isolate after 16 to 20 hrs by broth microdilution assay. Type of data set: functional.
The test system of data set [8] is Escherichia coli. The experiment in a line: Antibacterial activity against Escherichia coli ATCC 25922 after 16 to 20 hrs by broth microdilution assay. Type of data set: functional.
Data set [9] can be described thus: Proteolytic stability of compound in presence of Pronase by reverse phase HPLC analysis. Format: ADME. The method in brief: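 Oligomer (2 mg/mL solution, 250 μL) incubated with Pronase (1.0 mg/mL solution, 50 μL) in 10 mM Tris pH 7.5 (1.2 mL); enzyme activity first confirmed on Nα-benzoyl arginine. Degradation followed by analytical reverse-phase HPLC (10−60% B) at 6, 12, 18 and 50 h; degradation product identified by HRMS.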

For the molecule `CC(=O)N[C@@H](CCCCN)CC(=O)N[C@@H](Cc1ccccc1)C(=O)N[C@@H](CCCCN)CC(=O)N[C@@H](Cc1ccccc1)C(=O)N[C@@H](CCCCN)CC(=O)N[C@@H](Cc1ccccc1)C(=O)N[C@@H](CCCCN)CC(=O)N[C@@H](Cc1ccccc1)C(=O)N[C@@H](CCCCN)CC(=O)N[C@@H](Cc1ccccc1)C(=O)N[C@@H](CCCCN)CC(=O)N[C@@H](Cc1ccccc1)C(=O)N[C@@H](CCCCN)CC(=O)N[C@@H](Cc1ccccc1)C(=O)N[C@@H](CCCCN)CC(=O)N[C@@H](Cc1ccccc1)C(N)=O`, the selectivity ratio in data set [1] was 8. Moreover, in the data set with HeLa, the half-maximal inhibitory concentration (IC50) was 133 µM. Moreover, the HC10 in [2] is 64 µM. The MIC in the data set on Staphylococcus aureus was found to be 256 µM (≈ 608 µg/mL); in the data set on Klebsiella pneumoniae [3], 256 µM (≈ 608 µg/mL); with Klebsiella pneumoniae [4], 128 µM (≈ 304 µg/mL); in the data set on Escherichia coli [5], 16 µM (≈ 38 µg/mL); with Escherichia coli [6], 4 µM (≈ 9.5 µg/mL); in the data set on Escherichia coli [7], 8 µM (≈ 19 µg/mL). In addition, in the data set on Escherichia coli [8], 8 µM (≈ 19 µg/mL) was the least that counted as inhibitory (MIC). In addition, the Stability result in data set [9] is recorded as “Stable”.
As for `CC(=O)N[C@H](CCCCN)C(=O)N[C@H](Cc1ccccc1)C(=O)N[C@H](CCCCN)C(=O)N[C@H](Cc1ccccc1)C(=O)N[C@H](CCCCN)C(=O)N[C@H](Cc1ccccc1)C(=O)N[C@H](CCCCN)C(=O)N[C@H](Cc1ccccc1)C(=O)N[C@H](CCCCN)C(=O)N[C@H](Cc1ccccc1)C(=O)N[C@H](CCCCN)C(=O)N[C@H](Cc1ccccc1)C(=O)N[C@H](CCCCN)C(=O)N[C@H](Cc1ccccc1)C(=O)N[C@H](CCCCN)C(=O)N[C@H](Cc1ccccc1)C(N)=O`, the selectivity ratio in [1] was below 0.008. The IC50 in the data set with HeLa worked out at 18.1 µM. The molecule further registered an HC10 in data set [2] below 1 µM. Besides, the minimum inhibitory concentration (MIC) with Staphylococcus aureus came out at 16 µM (≈ 36.2 µg/mL); against Klebsiella pneumoniae [3], 256 µM (≈ 579 µg/mL); against Klebsiella pneumoniae [4], 256 µM (≈ 579 µg/mL); against Escherichia coli [5] it was 256 µM (≈ 579 µg/mL); against Escherichia coli [6] it was 128 µM (≈ 290 µg/mL); in the data set with Escherichia coli [7], 256 µM (≈ 579 µg/mL). The same molecule yielded an MIC with Escherichia coli [8] of 128 µM (≈ 290 µg/mL). Besides, the Stability entry in data set [9] was “Stable”.
With `CC(=O)N[C@@H](CCCCN)C(=O)N(CCC(=O)N[C@@H](CCCCN)C(=O)N(CCC(=O)N[C@@H](CCCCN)C(=O)N(CCC(=O)N[C@@H](CCCCN)C(=O)N(CCC(=O)N[C@@H](CCCCN)C(=O)N(CCC(=O)N[C@@H](CCCCN)C(=O)N(CCC(=O)N[C@@H](CCCCN)C(=O)N(CCC(=O)N[C@@H](CCCCN)C(=O)N(CCC(N)=O)Cc1ccccc1)Cc1ccccc1)Cc1ccccc1)Cc1ccccc1)Cc1ccccc1)Cc1ccccc1)Cc1ccccc1)Cc1ccccc1`, the selectivity ratio in [1] is above 21. Further, in the data set on HeLa, the IC50 turned out to be 25.9 µM. This molecule also returned an HC10 in data set [2] above 128 µM. In addition, the MIC in the data set on Staphylococcus aureus is above 256 µM; with Klebsiella pneumoniae [3], 256 µM (≈ 608 µg/mL); in the data set on Klebsiella pneumoniae [4] it was 128 µM (≈ 304 µg/mL); in the data set on Escherichia coli [5], 8 µM (≈ 19 µg/mL); in the data set on Escherichia coli [6], 4 µM (≈ 9.5 µg/mL); in the data set with Escherichia coli [7], 4 µM (≈ 9.5 µg/mL). 8 µM (≈ 19 µg/mL) was the least that counted as inhibitory against Escherichia coli [8] (MIC). The Stability entry in data set [9] was “Stable”.
Consider `CC(=O)N(CCCCN)CC(=O)N(CC(=O)N(CCCCN)CC(=O)N(CC(=O)N(CCCCN)CC(=O)N(CC(=O)N(CCCCN)CC(=O)N(CC(=O)N(CCCCN)CC(=O)N(CC(=O)N(CCCCN)CC(=O)N(CC(=O)N(CCCCN)CC(=O)N(CC(=O)N(CCCCN)CC(=O)N(CC(N)=O)Cc1ccccc1)Cc1ccccc1)Cc1ccccc1)Cc1ccccc1)Cc1ccccc1)Cc1ccccc1)Cc1ccccc1)Cc1ccccc1` (Ac-[Nlys][Nphe][Nlys][Nphe][Nlys][Nphe][Nlys][Nphe][Nlys][Nphe][Nlys][Nphe][Nlys][Nphe][Nlys][Nphe]-NH2), for which, in data set [1], the selectivity ratio is above 4. The half-inhibitory concentration (IC50) in the data set on HeLa came out at 194 µM. In data set [2], this molecule displayed an HC10 above 128 µM. The minimum inhibitory concentration (MIC) in the data set on Staphylococcus aureus amounted to 256 µM (≈ 579 µg/mL); against Klebsiella pneumoniae [3], 256 µM (≈ 579 µg/mL); against Klebsiella pneumoniae [4] it was 256 µM (≈ 579 µg/mL); in the data set on Escherichia coli [5], 32 µM (≈ 72.4 µg/mL); against Escherichia coli [6] it was 32 µM (≈ 72.4 µg/mL); against Escherichia coli [7], 64 µM (≈ 145 µg/mL). The molecule also had an MIC against Escherichia coli [8] of 32 µM (≈ 72.4 µg/mL). Moreover, the Stability result in [9] is listed as “Stable”.

The values above are taken from ChEMBL document CHEMBL2169776, “Antimicrobial activity of peptidomimetics against multidrug-resistant Escherichia coli: a comparative study of different backbones” (J Med Chem, 2012).
